Article PMC4089878 (Molecular cancer therapeutics, 2013)

Legend:
K562 cells [1] = experiment: Cytotoxicity / viable cell count in K562 leukemic cells; type: cell-based, human
K562 cells [2] = experiment: Apoptosis; type: cell-based, human; settings: 24 hrs (Pimozide 48 hrs)
K562 xenograft = experiment: K562 mouse xenograft; type: in vivo, athymic nude mice; settings: 15 mg/kg daily ip, nude mice
Method in brief: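 Athymic nude mice aged 6–8 weeks were injected subcutaneously in the flank with 5 × 10^6 K562 cells mixed 1:1 with matrigel. At […] tumor size, mice received 15 mg/kg daily ip in 2% DMSO + 0.3% tartaric acid, or vehicle alone (n=10 per group). Tumor volume was calculated as width² × length/2 and compared by […] t-test.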

[3] = tested on: primary human cord blood CD34+ cells; experiment: Growth of normal cord blood CD34+ cells; type: cell-based; settings: Supplementary figure 5
[4] = tested on: ID1 protein in K562 cells; experiment: Western blot of USP1 and ID1 protein levels in K562 cells; type: cell-based, human; settings: for USP1 and ID1 protein levels: Western blot, 24 hrs (Pimozide 48 hrs)
K562 cells [5] = experiment: Benzidine staining differentiation of K562 cells; type: cell-based, human; settings: low dose, 5 days
[6] = tested on: primary AML bone marrow and peripheral blood cells; experiment: Cytotoxicity in primary AML patient cells; type: cell-based, human; settings: 48-72 hrs
Method in brief: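 Fresh bone marrow and peripheral blood were taken from AML patients, and mononuclear cells were harvested. These were cultured in triplicate with test compound or DMSO for 48–72 h, and viability was determined. Data come from 3 patient samples, shown as mean ± SEM.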

[7] = tested on: MOLM14, OCI-AML3, U937 and SK-NO1; experiment: Cytotoxicity in AML cell lines; type: cell-based, human; settings: 24 hrs
Ub-FANCD2 = experiment: Western blot of Ub-FANCD2, Ub-FANCI, Ub-PCNA levels; type: cell-based, human; settings: supplementary figure 6
U2OS-DRGFP cells = experiment: DR-GFP homologous recombination reporter; type: cell-based, human; settings: 24 h treatment
Method in brief: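 U2OS-DRGFP cells carry a single chromosomally integrated copy of the HR substrate and were grown in DMEM with 10% FBS. DSBs were induced by I-SceI expression after plasmid transfection. After 24 h, cells were exposed to test compound for 24 h. The percentage of viable GFP-positive cells was measured by FACS and normalized to the solvent vehicle group.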

native USP1/UAF1 complex = experiment: HA-Ub-VS competition assay on native USP1 in cell extracts; type: cell-based, human; settings: K562 cells treated 24 hrs (SJB2-043 1 μM); Ub-Aldehyde 5 μM added to extract
Method in brief: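 K562 cells were treated with test compound or DMSO for 24 h. Cell extracts were then incubated with 0.5 μM final HA-Ub-vinylsulfone for 45 min at 30 °C. As a control, an aliquot of untreated extract was pretreated with 5 μM ubiquitin-aldehyde before probe addition. Samples were immunoblotted with anti-HA and anti-USP1 antibodies.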

native USP1/UAF1 complex, sequence (O94782 1-671 limits assumed): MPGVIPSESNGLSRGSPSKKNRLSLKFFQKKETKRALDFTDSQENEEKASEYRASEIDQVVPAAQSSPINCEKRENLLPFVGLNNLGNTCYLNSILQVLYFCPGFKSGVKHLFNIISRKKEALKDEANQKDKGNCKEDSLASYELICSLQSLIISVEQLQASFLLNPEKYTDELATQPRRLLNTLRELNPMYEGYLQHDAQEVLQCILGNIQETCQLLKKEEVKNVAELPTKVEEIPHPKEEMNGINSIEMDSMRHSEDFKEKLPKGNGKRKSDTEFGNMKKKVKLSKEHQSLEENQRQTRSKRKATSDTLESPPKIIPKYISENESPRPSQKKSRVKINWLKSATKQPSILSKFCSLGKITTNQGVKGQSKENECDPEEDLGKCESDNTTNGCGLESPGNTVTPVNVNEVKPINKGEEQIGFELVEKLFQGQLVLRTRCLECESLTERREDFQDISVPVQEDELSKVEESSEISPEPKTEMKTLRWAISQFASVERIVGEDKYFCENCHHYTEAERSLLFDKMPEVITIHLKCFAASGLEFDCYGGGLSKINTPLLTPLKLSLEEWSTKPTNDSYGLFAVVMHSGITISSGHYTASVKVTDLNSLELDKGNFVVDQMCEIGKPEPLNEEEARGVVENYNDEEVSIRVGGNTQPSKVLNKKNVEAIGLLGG
native USP1/UAF1 complex, sequence (Q8TAF3 whole entry, further chain): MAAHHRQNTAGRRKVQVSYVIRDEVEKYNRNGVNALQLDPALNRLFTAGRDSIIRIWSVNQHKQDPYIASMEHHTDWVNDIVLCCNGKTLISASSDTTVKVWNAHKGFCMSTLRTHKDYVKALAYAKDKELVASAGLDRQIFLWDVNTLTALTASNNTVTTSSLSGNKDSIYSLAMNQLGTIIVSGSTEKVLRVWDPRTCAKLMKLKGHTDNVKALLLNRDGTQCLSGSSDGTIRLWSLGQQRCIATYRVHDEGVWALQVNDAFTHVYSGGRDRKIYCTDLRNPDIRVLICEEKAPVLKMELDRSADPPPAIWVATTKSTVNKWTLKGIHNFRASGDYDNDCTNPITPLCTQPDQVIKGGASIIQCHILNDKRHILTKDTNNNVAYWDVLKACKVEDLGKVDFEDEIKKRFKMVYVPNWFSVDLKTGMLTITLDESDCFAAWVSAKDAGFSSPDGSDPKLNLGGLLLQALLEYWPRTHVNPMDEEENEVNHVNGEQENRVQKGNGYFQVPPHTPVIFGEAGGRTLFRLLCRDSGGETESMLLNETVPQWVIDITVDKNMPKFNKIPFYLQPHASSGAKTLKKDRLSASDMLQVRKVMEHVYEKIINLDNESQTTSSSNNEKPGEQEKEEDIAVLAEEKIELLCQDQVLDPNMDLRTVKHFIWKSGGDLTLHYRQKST

Compound: O=c1[nH]c2ccccc2n1C1CCN(CCCC(c2ccc(F)cc2)c2ccc(F)cc2)CC1 [Pimozide, reference compound]
- K562 cell growth (K562 cells [1]; 48 hrs): dose-dependent inhibition of K562 cell growth
- apoptosis of K562 cells (K562 cells [2]): induction of apoptosis
- tumor growth in K562 xenograft (K562 xenograft): modest inhibition of tumor growth
- effect on normal human cord blood CD34+ cells [3]: tolerated at high micromolar doses
- USP1 and ID1 protein levels [4]: promoted ID1 degradation

Compound: O=C1c2ccccc2C(=O)c2oc(-c3ccccc3)nc21 [SJB2-043]
- EC50 (K562 cells [1]; read-out: EC50, decrease in the number of viable K562 cells, 24 hrs, ± 0.08 (95% Confidence Limits)): ~1070 nM
- differentiation of K562 cells (K562 cells [5]): activated differentiation of K562 cells into hemoglobin-expressing erythroid cells
- cytotoxicity on primary AML bone marrow and peripheral blood cells [6]: dose-dependent cytotoxicity
- apoptosis of K562 cells (K562 cells [2]): induced apoptosis of K562 cells in a dose-dependent manner
- cytotoxicity in AML cell lines [7]: dose-dependent cytotoxicity and concomitant ID1 degradation
- levels of Ub-FANCD2 / Ub-PCNA (Ub-FANCD2): increased the level of Ub-FANCD2
- effect on normal human cord blood CD34+ cells [3]: did result in growth inhibition
- USP1/ID1 degradation, time course ([4]; 2 μM, 18 hrs or 26 hrs): complete degradation of USP1/ID1
- USP1 and ID1 protein levels [4]: dose-dependent decrease in USP1 levels and a concomitant degradation of ID1 protein

Compound: O=C1c2ccccc2C(=O)c2oc(-c3cccnc3)nc21 [SJB3-019A]
- potency relative to SJB2-043 in cytoxicity in K562 cells (K562 cells [1]; K562 cells): 5 times
- levels of Ub-FANCD2 / Ub-PCNA (Ub-FANCD2): increased the levels of Ub-FANCD2 and Ub-PCNA
- potency relative to SJB2-043 in promoting ID1 degradation [4]: 5 times
- gene conversion / HR activity (U2OS-DRGFP cells): decreased the HR activity

Compound: Ub-aldehyde
- Ub-VS labeling of native USP1 (native USP1/UAF1 complex): complete loss of USP1-Ub-VS conjugates
